TRPC4 act = TRPC4 (mouse) channel activation | Q9QUQ5 | HEK293 TRPC4beta/mu-opioid, Fluo4 calcium fluorescence; stronger effect = higher value | B-score at 10 µM | hit rate 0.49% among 310,000 | AID 2237;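 active means B-score above 5 SD of library B-scores, and initial fluorescence ratio not above library mean plus 5 SD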;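 further: positive B-score marks a calcium rise read as TRPC4 activation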
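Test system: HEK293 cells stably co-expressing mouse TRPC4beta and mu-opioid receptor | Schedule: Fluo4 dye loading 45 min at room temperature, 110 s recording | Measured by: Kinetic Fluo4 calcium fluorescence, 5 s baseline at 1 Hz | Evaluation: B score of integrated ratio | Controls: Buffer (low) and maximal DAMGO (high)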
TRPC6 act = mouse TRPC6 channel activation | HEK293-TRPC6 membrane potential dye fluorescence; stronger effect = higher value | Q61143 | AID 2550 | hit rate 0.13% among 310,000 | B-score at 10 µM;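 active means B-score of the integrated fluorescence ratio above library mean plus 3 SD, and starting fluorescence ratio within library mean plus 5 SD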;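 further: higher score means more depolarization so channel activation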
Target sequence (Q61143 whole entry, looked up): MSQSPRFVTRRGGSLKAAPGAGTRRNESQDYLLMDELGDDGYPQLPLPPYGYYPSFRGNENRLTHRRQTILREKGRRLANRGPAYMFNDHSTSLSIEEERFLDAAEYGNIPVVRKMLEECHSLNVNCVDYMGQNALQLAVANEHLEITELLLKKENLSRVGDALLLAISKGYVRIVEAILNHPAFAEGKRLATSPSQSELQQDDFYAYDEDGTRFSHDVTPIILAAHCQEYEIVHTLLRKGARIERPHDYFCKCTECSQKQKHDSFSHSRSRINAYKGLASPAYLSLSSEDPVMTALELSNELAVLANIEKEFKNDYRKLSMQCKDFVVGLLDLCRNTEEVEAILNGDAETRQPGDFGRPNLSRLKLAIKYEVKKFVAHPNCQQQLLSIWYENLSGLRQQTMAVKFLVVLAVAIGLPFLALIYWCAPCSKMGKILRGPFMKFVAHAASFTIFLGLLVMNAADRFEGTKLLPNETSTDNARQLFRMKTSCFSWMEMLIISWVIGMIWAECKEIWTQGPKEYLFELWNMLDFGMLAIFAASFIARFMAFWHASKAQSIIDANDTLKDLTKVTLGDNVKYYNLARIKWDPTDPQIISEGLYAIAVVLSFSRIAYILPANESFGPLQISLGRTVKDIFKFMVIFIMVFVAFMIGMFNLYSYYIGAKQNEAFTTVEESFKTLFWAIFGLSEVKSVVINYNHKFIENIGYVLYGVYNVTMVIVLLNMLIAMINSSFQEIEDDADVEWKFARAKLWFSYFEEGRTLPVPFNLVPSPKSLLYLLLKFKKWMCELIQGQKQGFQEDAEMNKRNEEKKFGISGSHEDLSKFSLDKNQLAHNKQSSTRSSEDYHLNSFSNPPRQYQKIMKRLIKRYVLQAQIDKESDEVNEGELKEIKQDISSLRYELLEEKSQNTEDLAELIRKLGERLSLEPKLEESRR
TRPC4 inh = blocks the mouse TRPC4 cation channel; Q9QUQ5; HEK293 TRPC4beta/mu-opioid, DAMGO-evoked Fluo4 calcium flux; stronger effect = lower value; B-score at 10 µM; hit rate 0.39% among 300,000; AID 2247;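 active means B-score over 3 SD under the library average, no early fluorescence shift, positive overall ratio signal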
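Assay system: TRPC4beta/mu-opioid receptor HEK293 cell line; compound dosing: single concentration per test compound; detection: Fluo4 Ca2+ flux fluorescence; evaluation: per-well B score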
TRPC6 inhibitor = mouse TRPC6 channel inhibition; Q61143; HEK293-TRPC6, membrane potential dye, ACh-evoked depolarization; stronger effect = lower value; B-score at 10 µM; hit rate 1.1% among 310,000; AID 2553;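 active means B-score under library mean minus 3 SD, initial fluorescence not abnormally high, positive integrated signal ratio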;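 further: B-score derived from integrated fluorescence ratio over the kinetic read; more negative B-score means stronger inhibition of depolarization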
TRPC4 potent = TRPC4 (mouse) allosteric potentiation. Q9QUQ5. HEK293 TRPC4beta/mu-opioid, DAMGO EC20, Fluo-4 Ca2+ flux; stronger effect = higher value. B-score at 10 µM. hit rate 0.42% among 310,000. AID 2227;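 active means B-score of calcium response area above 5 SD of library B-scores, with initial fluorescence ratio within 5 SD of library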
Numbers stand for hits. A selection: hits, their analogues and other compounds. The true share with any hit is near 2.3%.

CC(C)S(=O)(=O)c1csc(NC(=O)Nc2cccc([N+](=O)[O-])c2)c1Cl was read as TRPC4 act inactive, TRPC6 act inactive, TRPC4 inh inactive, TRPC6 inhibitor inactive and TRPC4 potent inactive.
Screening C/C(=N/Nc1ccnc2cc(Cl)ccc12)c1ccc(O)cc1 returned TRPC4 act inactive, TRPC6 act inactive, TRPC4 inh inactive, TRPC6 inhibitor inactive and TRPC4 potent inactive.
CC(C)(C)OC(=O)NC(Cc1ccccc1)C(=O)O (stereo not given) was read as TRPC4 act inactive, TRPC6 act inactive, TRPC4 inh inactive, TRPC6 inhibitor inactive and TRPC4 potent inactive.
O=c1[nH]c(C2CCCN(S(=O)(=O)c3ccccc3)C2)nc2c1nnn2Cc1cccc(Cl)c1 (stereo not given) was read as TRPC4 act inactive, TRPC6 act inactive, TRPC4 inh inactive, TRPC6 inhibitor inactive and TRPC4 potent inactive.
For OCc1nc2ccccc2n1CCOc1ccccc1 the results were TRPC4 act inactive, TRPC6 act inactive, TRPC4 inh -6, TRPC6 inhibitor inactive and TRPC4 potent inactive.
Screening CCN1CCN(c2ccc(S(=O)(=O)N3CCCCC3)cc2NC(=O)/C=C/c2cccc(OC)c2OC)CC1 returned TRPC4 act inactive, TRPC6 act inactive, TRPC4 inh inactive, TRPC6 inhibitor inactive and TRPC4 potent inactive.
`Cc1onc(-c2ccccc2)c1C(=O)NNC(=O)c1ccccc1O` gave TRPC4 act inactive, TRPC6 act inactive, TRPC4 inh inactive, TRPC6 inhibitor inactive and TRPC4 potent inactive.
`CC(C)(C)NS(=O)(=O)c1ccc(NC(=S)NC(=O)C2CC2)cc1` gave TRPC4 act inactive, TRPC6 act inactive, TRPC4 inh inactive, TRPC6 inhibitor inactive and TRPC4 potent inactive.
For Cc1cccc(OCc2nnc(SCC(=O)N3CC(=O)Nc4ccccc43)o2)c1 the results were TRPC4 act inactive, TRPC6 act inactive, TRPC4 inh inactive, TRPC6 inhibitor inactive and TRPC4 potent inactive.
For Cc1cc2oc(C(=O)N(Cc3ccco3)C3CCS(=O)(=O)C3)cc(=O)c2cc1Cl (stereo not given) the results were TRPC4 act inactive, TRPC6 act inactive, TRPC4 inh inactive, TRPC6 inhibitor inactive and TRPC4 potent 82.
CN1CCN(C(=O)c2cccn(Cc3c(Cl)cccc3Cl)c2=O)CC1 was read as TRPC4 act 184, TRPC6 act inactive, TRPC4 inh inactive, TRPC6 inhibitor inactive and TRPC4 potent inactive.
For CN1CCN(Cc2nc3c(c(=O)[nH]c(=O)n3C)n2Cc2c(F)cccc2Cl)CC1 the results were TRPC4 act 80, TRPC6 act inactive, TRPC4 inh inactive, TRPC6 inhibitor inactive and TRPC4 potent 20.
`Cc1cccc(OCCCCCn2ccnc2)c1C` gave TRPC4 act 69, TRPC6 act inactive, TRPC4 inh inactive, TRPC6 inhibitor inactive and TRPC4 potent inactive.
For CCN1CCN(c2c(Cl)cccc2NC(=O)c2cc3ccccc3o2)CC1 the results were TRPC4 act inactive, TRPC6 act inactive, TRPC4 inh inactive, TRPC6 inhibitor inactive and TRPC4 potent 23.
Screening COc1ccc(Cc2c(O)nc(SCC(=O)N3CCCCCC3)[nH]c2=O)cc1 returned TRPC4 act inactive, TRPC6 act inactive, TRPC4 inh inactive, TRPC6 inhibitor inactive and TRPC4 potent inactive.
Screening O=C(C[n+]1cccc(CNC(=O)c2ccc(OC(F)F)cc2)c1)Nc1ccc(SC(F)F)cc1 returned TRPC4 act inactive, TRPC6 act inactive, TRPC4 inh -7, TRPC6 inhibitor inactive and TRPC4 potent inactive.
Screening COc1ccc(C(CNC(=O)Cc2cccs2)N(C)C)cc1 (stereo not given) returned TRPC4 act 99, TRPC6 act inactive, TRPC4 inh inactive, TRPC6 inhibitor inactive and TRPC4 potent inactive.
`Cc1ccc(/C=C2/NC(=O)N(c3ccccc3)C2=O)o1` gave TRPC4 act inactive, TRPC6 act inactive, TRPC4 inh inactive, TRPC6 inhibitor inactive and TRPC4 potent inactive.
Screening CC(C)(C)N=C1NN=C(c2ccc(Cl)cc2)CS1 returned TRPC4 act inactive, TRPC6 act inactive, TRPC4 inh inactive, TRPC6 inhibitor inactive and TRPC4 potent inactive.
COCCN(C(=O)c1ccccc1F)c1nc(-c2ccc(OC)cc2)cs1 was read as TRPC4 act inactive, TRPC6 act inactive, TRPC4 inh inactive, TRPC6 inhibitor inactive and TRPC4 potent inactive.
For Cc1oc(-c2ccc(Cl)cc2)nc1CS(=O)CC(=O)NCCCN1CC(C)CC(C)C1 (stereo not given) the results were TRPC4 act 54, TRPC6 act inactive, TRPC4 inh inactive, TRPC6 inhibitor inactive and TRPC4 potent inactive.
Screening CC1CC(C)CN(CCCNS(=O)(=O)c2ccc3c(c2)oc(=O)n3C)C1 (stereo not given) returned TRPC4 act 49, TRPC6 act inactive, TRPC4 inh inactive, TRPC6 inhibitor inactive and TRPC4 potent inactive.
`CN(CC(=O)Nc1ccc(F)cc1)C(=O)COC(=O)c1ccccc1` gave TRPC4 act inactive, TRPC6 act inactive, TRPC4 inh inactive, TRPC6 inhibitor inactive and TRPC4 potent 106.
`c1ccc(CC2CCCNC2)cc1` (stereo not given) gave TRPC4 act 90, TRPC6 act inactive, TRPC4 inh inactive, TRPC6 inhibitor inactive and TRPC4 potent inactive.
`COc1ccc(-c2c(NC(=O)c3ccco3)n(-c3ccccc3)nc(C)c2=O)cc1` gave TRPC4 act inactive, TRPC6 act inactive, TRPC4 inh inactive, TRPC6 inhibitor inactive and TRPC4 potent inactive.
Cc1cc(Br)cc2c1N(C)C(=O)C2(c1ccc(O)cc1)c1ccc(O)cc1 was read as TRPC4 act inactive, TRPC6 act inactive, TRPC4 inh inactive, TRPC6 inhibitor inactive and TRPC4 potent inactive.
Screening CCCn1c(=O)c2ccccc2n2c(SCCOc3ccccc3)nnc12 returned TRPC4 act inactive, TRPC6 act inactive, TRPC4 inh -7, TRPC6 inhibitor inactive and TRPC4 potent inactive.
COc1cc(OC)cc(Oc2ccc(S(=O)(=O)N3CCCCC3)cc2[N+](=O)[O-])c1 was read as TRPC4 act inactive, TRPC6 act inactive, TRPC4 inh inactive, TRPC6 inhibitor inactive and TRPC4 potent inactive.
For C=CCn1c(NC(C)c2cc(Cl)ccc2O)nc2ccccc21 (stereo not given) the results were TRPC4 act inactive, TRPC6 act inactive, TRPC4 inh -6, TRPC6 inhibitor inactive and TRPC4 potent inactive.
Screening CN1CCC(OC(=O)c2cc3cc(Br)ccc3oc2=O)CC1 returned TRPC4 act inactive, TRPC6 act inactive, TRPC4 inh inactive, TRPC6 inhibitor inactive and TRPC4 potent inactive.
Screening N#CC(C#N)=C(N)CSc1cccc[n+]1[O-] returned TRPC4 act inactive, TRPC6 act inactive, TRPC4 inh inactive, TRPC6 inhibitor inactive and TRPC4 potent inactive.
CCOC(=O)C1(CC2CC2)CCN(Cc2cc(Cl)c(O)c(OC)c2)CC1 was read as TRPC4 act inactive, TRPC6 act inactive, TRPC4 inh -9, TRPC6 inhibitor inactive and TRPC4 potent inactive.
